The values that follow come from ChEMBL document CHEMBL1153918, “Novel fatty acid synthase (FAS) inhibitors: design, synthesis, biological evaluation, and molecular docking studies” (Bioorg Med Chem, 2009).

The subject of one data set is FAS. The data set can be described thus: Therapeutic index, ratio of TC50 for human HLF to IC50 for rat liver FAS. The conditions noted are these: HLF cells (TC50). The method, boiled down:
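In vitro therapeutic index = TC50 (HLF cells, MTT) / IC50 (purified rat liver FAS, NADPH oxidation at 340 nm).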

The next data set concerns HeLa. The data set can be described thus: Cytotoxicity against human HeLa cells after 20 hrs by trypan blue exclusion assay. Type of data set: functional, cell-based. A digest of the protocol: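 HeLa cells kept in DMEM with 10% fetal calf serum at 37 °C, 5% CO2, for 24 h. About 2.5×10^4 cells/well exposed to graded concentrations (DMSO solution) for 20 h. Cells then trypsinized and counted by trypan-blue exclusion. Three repeats gave SD.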

For the next data set, the system named is HL-60. Description: Cytotoxicity against human HL60 cells assessed as cell viability after 2 hrs by MTT assay. Format: functional, cell-based. The conditions noted are these: HL-60, 2 h. The method, boiled down:
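HL60 cells in exponential growth suspended in 1640 medium, about 2×10^4 cells/well. Serially diluted compound (DMSO solution) added, then 2 h incubation at 37 °C in 5% CO2. Viable cells counted by MTT. […] given ± SD from three repeats.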

Data set [1] is described as follows: Cytotoxicity against human HLF by MTT assay. The conditions noted are these: HLF cells, read-out: TC50 (the source's name). Type of data set: cell-based. A digest of the protocol: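 Human embryonic lung fibroblasts (HLF), viability read by MTT method. TC50 values are means of three experiments.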
In general terms: Formazan colour is commonly taken as a measure of viable cells.

The next data set deals with Fatty acid synthase (Rattus norvegicus, UniProt P12785). Description: Inhibition of rat liver FAS by Coomassie blue staining. The method, boiled down: (§1)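 Rat liver FAS purified, about 90% pure by SDS-PAGE with Coomassie staining. Enzyme, compound, NADPH and acetyl-CoA preincubated in K2HPO4 buffer pH 7.0 for 30 min at 37 °C. Malonyl-CoA then added and NADPH oxidation followed at 340 nm for 3 min at 37 °C. IC50 by linear regression, mean of triplicates. Single-point data given as % inhibition at 60 µM.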

Data set [2] concerns the target Fatty acid synthase (Rattus norvegicus) (UniProt P12785). The data set can be described thus: Inhibition of rat liver FAS at 60 uM by Coomassie blue staining. The method, boiled down: as §1

A word on the IC50: it is the concentration that gives 50% inhibition. As usually defined, the inhibition is the share of the control response that was lost under treatment. A higher inhibition goes with strong suppression.

Sequence of Fatty acid synthase (P12785 whole entry): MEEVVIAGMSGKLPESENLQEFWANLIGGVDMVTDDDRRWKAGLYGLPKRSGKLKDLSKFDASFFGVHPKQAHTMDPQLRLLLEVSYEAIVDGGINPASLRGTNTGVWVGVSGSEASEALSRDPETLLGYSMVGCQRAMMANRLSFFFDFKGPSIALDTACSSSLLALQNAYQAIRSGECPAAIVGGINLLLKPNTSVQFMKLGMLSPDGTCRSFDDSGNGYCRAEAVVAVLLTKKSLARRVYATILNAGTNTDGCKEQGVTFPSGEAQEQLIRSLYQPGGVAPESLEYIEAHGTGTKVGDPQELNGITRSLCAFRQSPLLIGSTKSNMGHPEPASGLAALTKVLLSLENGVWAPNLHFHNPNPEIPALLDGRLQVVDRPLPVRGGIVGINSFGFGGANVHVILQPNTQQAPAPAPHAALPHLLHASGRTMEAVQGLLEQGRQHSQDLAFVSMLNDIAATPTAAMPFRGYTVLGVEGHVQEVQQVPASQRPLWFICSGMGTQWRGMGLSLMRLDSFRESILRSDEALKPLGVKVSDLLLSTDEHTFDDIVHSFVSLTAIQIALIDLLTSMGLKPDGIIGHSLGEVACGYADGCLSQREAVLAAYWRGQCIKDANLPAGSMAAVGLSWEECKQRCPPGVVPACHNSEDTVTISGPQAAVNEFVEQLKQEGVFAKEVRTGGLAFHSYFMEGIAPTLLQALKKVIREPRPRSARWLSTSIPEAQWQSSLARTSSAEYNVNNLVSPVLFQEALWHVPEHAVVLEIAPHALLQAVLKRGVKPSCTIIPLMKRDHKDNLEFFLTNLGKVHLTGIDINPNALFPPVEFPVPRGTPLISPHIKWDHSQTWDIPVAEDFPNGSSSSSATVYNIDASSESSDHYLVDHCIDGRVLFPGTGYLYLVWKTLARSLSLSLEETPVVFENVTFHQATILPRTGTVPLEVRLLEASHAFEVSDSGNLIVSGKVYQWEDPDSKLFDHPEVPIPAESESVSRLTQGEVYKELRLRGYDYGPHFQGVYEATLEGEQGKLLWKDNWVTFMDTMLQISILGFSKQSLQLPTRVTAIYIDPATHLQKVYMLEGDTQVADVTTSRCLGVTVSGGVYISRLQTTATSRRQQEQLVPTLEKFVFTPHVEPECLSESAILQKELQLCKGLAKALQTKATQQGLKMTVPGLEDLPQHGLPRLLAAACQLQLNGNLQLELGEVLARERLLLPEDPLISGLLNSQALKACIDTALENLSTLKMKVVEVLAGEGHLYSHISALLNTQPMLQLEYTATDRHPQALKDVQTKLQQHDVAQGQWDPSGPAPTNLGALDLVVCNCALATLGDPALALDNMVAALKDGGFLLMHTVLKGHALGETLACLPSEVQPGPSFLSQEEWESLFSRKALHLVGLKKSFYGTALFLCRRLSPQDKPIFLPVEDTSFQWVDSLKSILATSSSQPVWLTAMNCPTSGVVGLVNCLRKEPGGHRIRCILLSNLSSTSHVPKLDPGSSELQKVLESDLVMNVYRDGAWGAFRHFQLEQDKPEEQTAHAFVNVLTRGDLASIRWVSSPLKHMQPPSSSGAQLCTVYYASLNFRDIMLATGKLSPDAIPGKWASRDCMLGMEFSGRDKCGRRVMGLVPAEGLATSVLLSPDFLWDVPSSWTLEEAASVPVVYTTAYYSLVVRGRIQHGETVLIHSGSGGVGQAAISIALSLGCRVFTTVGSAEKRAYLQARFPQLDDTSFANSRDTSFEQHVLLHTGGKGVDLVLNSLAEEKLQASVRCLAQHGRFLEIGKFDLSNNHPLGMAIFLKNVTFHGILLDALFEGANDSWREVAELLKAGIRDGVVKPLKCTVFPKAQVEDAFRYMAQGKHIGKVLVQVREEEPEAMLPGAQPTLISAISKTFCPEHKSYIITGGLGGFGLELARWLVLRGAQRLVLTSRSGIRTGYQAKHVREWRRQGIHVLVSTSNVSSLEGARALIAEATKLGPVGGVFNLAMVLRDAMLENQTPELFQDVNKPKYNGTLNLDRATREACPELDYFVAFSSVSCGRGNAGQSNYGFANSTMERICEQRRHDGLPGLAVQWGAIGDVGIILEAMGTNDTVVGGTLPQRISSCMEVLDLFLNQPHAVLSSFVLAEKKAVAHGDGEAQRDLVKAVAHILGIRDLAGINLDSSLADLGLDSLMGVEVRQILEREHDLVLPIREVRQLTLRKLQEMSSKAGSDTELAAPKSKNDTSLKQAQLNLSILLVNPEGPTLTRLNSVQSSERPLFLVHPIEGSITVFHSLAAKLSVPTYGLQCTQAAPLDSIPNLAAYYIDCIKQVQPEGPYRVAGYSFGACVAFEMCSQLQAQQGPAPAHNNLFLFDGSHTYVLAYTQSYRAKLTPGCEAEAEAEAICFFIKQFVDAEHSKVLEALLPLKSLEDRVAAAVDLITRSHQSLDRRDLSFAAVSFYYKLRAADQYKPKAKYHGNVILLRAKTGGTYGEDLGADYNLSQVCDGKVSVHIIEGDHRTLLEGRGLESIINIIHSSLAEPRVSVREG
Sequence of Fatty acid synthase (Rattus norvegicus) (P12785 whole entry): as above

`C=C1C(=O)O[C@H](CCCCCCCC)[C@H]1C(=O)O`: the selectivity ratio in the data set on FAS amounted to 5.61.

Consider `C=C1C(=O)S[C@H](CCCCCCCC)[C@H]1C(=O)O`, for which the IC50 with HeLa came out at 46.1 µM; in the data set on HL-60, 5.38 µM; at Fatty acid synthase it was 2.56 µM. Besides, the CC50 in data set [1] came to 23.7 µM. For the same compound, the selectivity ratio in the data set with FAS is 9.26.

For the compound `C=C1C(=O)S[C@H](CCCCCC)[C@H]1C(=O)O`, the CC50 in data set [1] was found to be 96.4 µM. The selectivity ratio in the data set on FAS came to 5.76. Also, the IC50 at Fatty acid synthase came to 16.7 µM. As to `C=C1C(=O)S[C@H](CCCCCCCCCCC)[C@H]1C(=O)O`, in data set [1], the CC50 was 4.75 µM. The same compound yielded an IC50 against Fatty acid synthase of 0.79 µM. On the same counts, the results for `C=C1C(=O)S[C@H](CCCCCCCCC)[C@H]1C(=O)O` are 6.86 µM and 2.28 µM.

On to `C=C1C(=O)S[C@H](CCCCCCCCCC)[C@H]1C(=O)O`, for which, in data set [1], the CC50 was determined as 6.8 µM. Also, the IC50 against Fatty acid synthase worked out at 1.19 µM.

Regarding `CCCCCCCCCC[C@H]1OC(=O)C(=C(C)C)[C@@H]1C(=O)O` (relative stereo), in data set [1], the CC50 is greater than 200 µM. The IC50 against Fatty acid synthase was determined as 122 µM. As for `CCCCCCCCCCC[C@@H]1OC(=O)c2ccccc2[C@H]1C(=O)O` (relative stereo), the CC50 in data set [1] was 94.2 µM. In addition, in the data set with FAS, the selectivity ratio was 4.84. Moreover, the IC50 at Fatty acid synthase was 19.5 µM.

At Fatty acid synthase, `CCCCCCCC[C@@H]1OC(=O)c2ccccc2[C@H]1C(=O)O` (relative stereo) yielded an IC50 of 88.6 µM.

On Fatty acid synthase, `CCCCCCCCC[C@@H]1OC(=O)c2ccccc2[C@H]1C(=O)O` (relative stereo) yielded an IC50 of 29.8 µM.

Consider `CCCCCCCCCCC[C@H]1OC(=O)C(=C(C)C)[C@@H]1C(=O)O` (relative stereo), for which, in data set [1], the CC50 came out at 153 µM. Besides, in the data set on FAS, the selectivity ratio came to 5.57. Besides, on Fatty acid synthase, the IC50 stood at 27.5 µM. Regarding `CCCCCCCCCC[C@@H]1OC(=O)c2ccccc2[C@H]1C(=O)O` (relative stereo), the CC50 in data set [1] was greater than 200 µM. This compound also came in with an IC50 against Fatty acid synthase of 24.2 µM. As for `CCCCCCCCC[C@H]1OC(=O)C(=C(C)C)[C@@H]1C(=O)O` (relative stereo), the inhibition in data set [2] amounted to 38.4%. For the compound `CCCCCCCCC[C@H]1OC(=O)C(C)(C)[C@@H]1C(=O)O` (relative stereo), the inhibition in data set [2] worked out at 23.8%.

Take `CCCCCCCC[C@H]1OC(=O)C(=C(C)C)[C@@H]1C(=O)O` (relative stereo): the inhibition in data set [2] was found to be 17.4%. With `CCCCCCCC[C@H]1OC(=O)C(C)(C)[C@@H]1C(=O)O` (relative stereo), in data set [2], the inhibition was determined as 16.7%. The same measure, in the same setting: next, `CCCCCCC[C@@H]1OC(=O)c2ccccc2[C@H]1C(=O)O` (relative stereo): 35.9%; `CCCCCC[C@@H]1OC(=O)c2ccccc2[C@H]1C(=O)O` (relative stereo): 19.4%.
